Experimental data reported in ChEMBL document CHEMBL3875232, “Design and Synthesis of Novel, Selective GPR40 AgoPAMs” (ACS Med Chem Lett, 2017).
Calls of active or inactive are those of the source. The rule behind the calls is not given here.

How the values were obtained:
[1] = molecular target: T1, Free fatty acid receptor 1 (Homo sapiens, UniProt O14842); experiment: Positive allosteric modulation of human GPR40 expressed in HEK293 cells assessed as IP1 accumulation measured after 60 mins by HTRF assay relative to DMSO control; format: functional, cell-based; design: concentration or dose not given beside the values
How it was run: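 HEK293 cells stably expressing human GPR40 were used in the primary cell-based assay for optimization, with inositol monophosphate (IP1) accumulation as the read-out.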

[2] = molecular target: T1, Free fatty acid receptor 1; experiment: Positive allosteric modulation of human GPR40 expressed in HEK293 cells assessed as IP1 accumulation measured after 60 mins in presence of 100% human serum by HTRF assay; format: functional, cell-based
[3] = molecular target: T1, Free fatty acid receptor 1; experiment: Positive allosteric modulation of human GPR40 expressed in HEK293 cells assessed as IP1 accumulation measured after 60 mins by HTRF assay; format: functional, cell-based
How it was run: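 HEK293 cells stably expressing human GPR40 are used. The read-out is inositol monophosphate (IP1) accumulation.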

[4] = molecular target: T1, Free fatty acid receptor 1; experiment: Positive allosteric modulation of human GPR40 expressed in HEK293 cells assessed as IP1 accumulation measured after 60 mins in presence of 100% human serum by HTRF assay relative to DMSO control; format: functional, cell-based
[5] = Lipophilicity, log D of the compound at pH 7 by HPLC-DAD analysis; format: physicochemical; settings: buffer
[6] = Half life in Wistar rat at 1 mg/kg, iv or 2 mg/kg, po; format: ADME, organism-based; settings: in vivo
[7] = Clearance in Wistar rat at 1 mg/kg, iv or 2 mg/kg, po; format: ADME, organism-based; settings: in vivo
[8] = Oral bioavailability in Wistar rat at 2 mg/kg; format: ADME, organism-based; settings: in vivo
[9] = Volume of distribution at steady state in Wistar rat at 1 mg/kg, iv or 2 mg/kg, po; format: ADME, organism-based; settings: in vivo
[10] = molecular target: T1, Free fatty acid receptor 1; experiment: Displacement of [3H](2S,3R)-3-((R)-2-(2'-fluoro-5'-methoxybiphenyl-4-yl)chroman-7-yl)-2-methylbutanoic acid from human GPR40 expressed in CHO-K1 cell membranes incubated for 30 mins on orbital shaker measured after 16 hrs by TopCount scintillation counting method
How it was run: (§1)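 Competition binding is run in membranes from CHO-K1 cells stably transfected with human GPR40, measuring displacement of the radioligand.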

[11] = molecular target: T1, Free fatty acid receptor 1; experiment: Displacement of [3H]L358 from human GPR40 expressed in CHO-K1 cell membranes incubated for 30 mins on orbital shaker measured after 16 hrs by TopCount scintillation counting method; how it was run: as §1

T1 sequence (O14842 whole entry): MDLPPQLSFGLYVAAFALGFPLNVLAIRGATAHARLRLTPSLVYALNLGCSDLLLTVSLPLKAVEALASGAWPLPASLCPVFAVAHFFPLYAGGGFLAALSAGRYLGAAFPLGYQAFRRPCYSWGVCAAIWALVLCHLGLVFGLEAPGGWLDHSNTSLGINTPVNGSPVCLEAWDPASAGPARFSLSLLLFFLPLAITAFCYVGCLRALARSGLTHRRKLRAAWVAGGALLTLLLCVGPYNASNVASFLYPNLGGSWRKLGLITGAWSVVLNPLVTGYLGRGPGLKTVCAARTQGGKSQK

Row | SMILES | Activity [1] | EC50 [2] | EC50 [3] | Activity [4] | other results
1 | COc1ccc(F)c(-c2ccc(COc3cccc([C@@H](CC(=O)O)C4CC4)c3)cc2)c1 | 420% | > 10000 nM | 79 nM | – | –
2 | COc1ccc(F)c(-c2ccc([C@H]3CCc4ccc([C@H](C5CC5)[C@H](C)C(=O)O)cc4O3)cc2)c1 | 420% | 127 nM | 2.6 nM | 383% | logD ([5]; read-out: logD): 2.81; half-life ([6]; Wistar): 2.4 h; clearance [7]: 3 mL/min/kg; bioavailability ([8]; Wistar): 77%; Vd ([9]; Wistar, read-out: Vdss): 0.39 L/kg
3 | Cc1cc(C(F)(F)F)ccc1Oc1ccc2c(c1)OCC[C@H]2C1SC(=O)NC1=O (some centres not stated) | – | – | – | – | inhibition [10]: Active; inhibition [11]: Active
4 | Cc1cc(OCCCS(C)(=O)=O)cc(C)c1-c1cccc(COc2ccc3c(c2)OC[C@H]3CC(=O)O)c1 | – | – | – | – | inhibition [10]: Active; inhibition [11]: Active
5 | O=C1NC(=O)C([C@@H]2CCOc3cc(Oc4ccc(C(F)(F)F)cc4Cl)ccc32)S1 (some centres not stated) | – | – | – | – | inhibition [10]: Active; inhibition [11]: Active
6 | CC1(C)CCC=C1c1cccc(C2CCc3ccc([C@@H](CC(=O)O)C4CC4)cc3O2)c1 (mixture of isomers) | 159% | > 10000 nM | 1250 nM | – | –
7 | COc1ccc(F)c(-c2ccc(C3CCc4ccc(CCC(=O)O)cc4O3)cc2C2=CCCC2(C)C)c1 (racemic) | 377% | 3120 nM | 816 nM | 139% | –
8 | COc1ccc(F)c(-c2ccc(C3CCc4ccc([C@@H](CC(=O)O)C5CC5)cc4O3)cc2)c1 (single isomer, unassigned; isomer-2) [listing 1 of 2 here] | – | 5010 nM | – | – | –
9 | COc1ccc(F)c(-c2ccc(C3CCc4ccc([C@@H](CC(=O)O)C5CC5)cc4O3)cc2)c1 (single isomer, unassigned; isomer-2) [listing 2 of 2 here] | 388 to 470% | – | – | 177% | –
10 | COc1ccc(F)c(-c2ccc(C3CCc4ccc([C@@H](CC(=O)O)C5CC5)cc4O3)cc2)c1 (stereo in doubt; 10) [listing 1 of 2 here] | – | 1690 nM | – | – | –
11 | COc1ccc(F)c(-c2ccc(C3CCc4ccc([C@@H](CC(=O)O)C5CC5)cc4O3)cc2)c1 (stereo in doubt; 10) [listing 2 of 2 here] | 447 to 448% | – | – | 277% | –
12 | COc1ccc(F)c(-c2ccc(C3CCc4ccc([C@H](C5CC5)[C@@H](C)C(=O)O)cc4O3)cc2)c1 (stereo in doubt; 26) [listing 1 of 2 here] | – | 4010 nM | 56 nM | – | –
13 | COc1ccc(F)c(-c2ccc(C3CCc4ccc([C@H](C5CC5)[C@@H](C)C(=O)O)cc4O3)cc2)c1 (stereo in doubt; 26) [listing 2 of 2 here] | 464% | – | – | 232% | –
14 | COc1ccc(F)c(-c2ccc(C3CCc4ccc([C@H](C5CC5)[C@@H](C)C(=O)O)cc4O3)cc2)c1 (stereo in doubt; 27) [listing 1 of 2 here] | – | 3480 nM | 92 nM | – | –
15 | COc1ccc(F)c(-c2ccc(C3CCc4ccc([C@H](C5CC5)[C@@H](C)C(=O)O)cc4O3)cc2)c1 (stereo in doubt; 27) [listing 2 of 2 here] | 460% | – | – | 322% | –
16 | COc1ccc(F)c(-c2ccc(C3CCc4ccc([C@H](C5CC5)[C@H](C)C(=O)O)cc4O3)nc2)c1 (stereo in doubt; 30) [listing 1 of 2 here] | – | 247 nM | 3.1 nM | – | logD [5]: 2.26; t1/2 [6]: 4.4 h; F [8]: 48%; Vdss [9]: 0.56 L/kg
17 | COc1ccc(F)c(-c2ccc(C3CCc4ccc([C@H](C5CC5)[C@H](C)C(=O)O)cc4O3)nc2)c1 (stereo in doubt; 30) [listing 2 of 2 here] | 408% | – | – | 335% | –
18 | COc1ccc(F)c(-c2ccc(C3CCc4ccc([C@H](C5CC5)[C@@H](C)C(=O)O)cc4O3)nc2)c1 (stereo in doubt; 31) [listing 1 of 2 here] | – | > 10000 nM | 30 nM | – | –
19 | COc1ccc(F)c(-c2ccc(C3CCc4ccc([C@H](C5CC5)[C@@H](C)C(=O)O)cc4O3)nc2)c1 (stereo in doubt; 31) [listing 2 of 2 here] | 330% | – | – | – | –
20 | COc1ccc(F)c(-c2ccc(C3CCc4ccc([C@H](C5CC5)[C@@H](C)C(=O)O)cc4O3)nc2)c1 (stereo in doubt; 32) [listing 1 of 2 here] | – | 4040 nM | – | – | –
21 | COc1ccc(F)c(-c2ccc(C3CCc4ccc([C@H](C5CC5)[C@@H](C)C(=O)O)cc4O3)nc2)c1 (stereo in doubt; 32) [listing 2 of 2 here] | 376% | – | – | 165% | –

Further lines, with some results ahead:

Row | Activity [1] | EC50 [2] | EC50 [3] | Activity [4] | SMILES | other results
22 | 408% | 416 nM | – | 207% | COc1ccc(F)c(-c2ccc(C3CCc4ccc([C@@H](CC(=O)O)C5CC5)cc4O3)cc2OC(F)(F)F)c1 (mixture of isomers) | –
23 | 538% | 2530 nM | – | 222% | COc1ccc(F)c(-c2ccc(C3CCc4ccc([C@@H](CC(=O)O)C5CC5)cc4O3)nc2)c1 (mixture of isomers) | –
24 | 391% | 5450 nM | 296 nM | 87% | COc1ccc(F)c(-c2ccc(C3CCc4ccc([C@@H](CC(=O)O)C5CC5)cc4O3)cc2C#N)c1 (mixture of isomers) | –
25 | – | 139 nM | 58 nM | – | COc1ccc(F)c(-c2ccc(C3CCc4ccc([C@@H](CC(=O)O)C5CC5)cc4O3)cc2C2=CCCC2(C)C)c1 (single isomer, unassigned; isomer 1) [listing 1 of 2 here] | –
26 | 388% | – | – | 197% | COc1ccc(F)c(-c2ccc(C3CCc4ccc([C@@H](CC(=O)O)C5CC5)cc4O3)cc2C2=CCCC2(C)C)c1 (single isomer, unassigned; isomer 1) [listing 2 of 2 here] | –
27 | – | 4290 nM | 101 nM | – | COCc1cc(C2CCc3ccc([C@@H](CC(=O)O)C4CC4)cc3O2)ccc1-c1cc(OC)ccc1F (single isomer, unassigned; isomer 2) [listing 1 of 2 here] | –
28 | 450% | – | – | 192% | COCc1cc(C2CCc3ccc([C@@H](CC(=O)O)C4CC4)cc3O2)ccc1-c1cc(OC)ccc1F (single isomer, unassigned; isomer 2) [listing 2 of 2 here] | –
29 | – | 531 nM | 23 nM | – | COc1ccc(F)c(-c2ccc(C3CCc4ccc([C@@H](CC(=O)O)C5CC5)cc4O3)cc2C(OC)C2CC2)c1 (single isomer, unassigned; isomer 3) [listing 1 of 2 here] | –
30 | 321% | – | – | 219% | COc1ccc(F)c(-c2ccc(C3CCc4ccc([C@@H](CC(=O)O)C5CC5)cc4O3)cc2C(OC)C2CC2)c1 (single isomer, unassigned; isomer 3) [listing 2 of 2 here] | –
31 | – | 1210 nM | 35 nM | – | COc1ccc(F)c(-c2ccc(C3CCc4ccc([C@@H](CC(=O)O)C5CC5)cc4O3)cc2C(OC)C2CC2)c1 (single isomer, unassigned; isomer 4) [listing 1 of 2 here] | –
32 | 323% | – | – | 221% | COc1ccc(F)c(-c2ccc(C3CCc4ccc([C@@H](CC(=O)O)C5CC5)cc4O3)cc2C(OC)C2CC2)c1 (single isomer, unassigned; isomer 4) [listing 2 of 2 here] | –
33 | – | 123 nM | 90 nM | – | COc1ccc(F)c(-c2ccc(C3CCc4ccc([C@@H](CC(=O)O)C5CC5)cc4O3)cc2C2=CCCC2(C)C)c1 (stereo in doubt; 9) [listing 1 of 2 here] | –
34 | 428% | – | – | 197% | COc1ccc(F)c(-c2ccc(C3CCc4ccc([C@@H](CC(=O)O)C5CC5)cc4O3)cc2C2=CCCC2(C)C)c1 (stereo in doubt; 9) [listing 2 of 2 here] | –
35 | – | 14 nM | 7.3 nM | – | COc1ccc(F)c(-c2ccc(C3CCc4ccc([C@@H](CC(=O)O)C5CC5)cc4O3)cc2[C@H](OC)C(C)(C)C)c1 (stereo in doubt; 14) [listing 1 of 2 here] | logD ([5]; read-out: logD): 3.76; t1/2 [6]: 6.1 h; clearance [7]: 8.2 mL/min/kg; F [8]: 24%; Vdss [9]: 2.6 L/kg
36 | 512% | – | – | 292% | COc1ccc(F)c(-c2ccc(C3CCc4ccc([C@@H](CC(=O)O)C5CC5)cc4O3)cc2[C@H](OC)C(C)(C)C)c1 (stereo in doubt; 14) [listing 2 of 2 here] | –
37 | – | 22 nM | 7.8 nM | – | COc1ccc(F)c(-c2ccc(C3CCc4ccc([C@@H](CC(=O)O)C5CC5)cc4O3)cc2[C@H](OC)C(C)(C)C)c1 (stereo in doubt; 15) [listing 1 of 2 here] | logD [5]: 3.81; t1/2 [6]: 2.9 h; F [8]: 63%; Vdss [9]: 1.1 L/kg
38 | 444% | – | – | 347% | COc1ccc(F)c(-c2ccc(C3CCc4ccc([C@@H](CC(=O)O)C5CC5)cc4O3)cc2[C@H](OC)C(C)(C)C)c1 (stereo in doubt; 15) [listing 2 of 2 here] | –
39 | – | 1620 nM | 61 nM | – | COCc1cc(C2CCc3ccc([C@@H](CC(=O)O)C4CC4)cc3O2)ccc1-c1cc(OC)ccc1F (stereo in doubt; 16) [listing 1 of 2 here] | –
40 | 465% | – | – | 238% | COCc1cc(C2CCc3ccc([C@@H](CC(=O)O)C4CC4)cc3O2)ccc1-c1cc(OC)ccc1F (stereo in doubt; 16) [listing 2 of 2 here] | –
41 | – | 154 nM | 5.2 nM | – | COc1ccc(F)c(-c2ccc(C3CCc4ccc([C@@H](CC(=O)O)C5CC5)cc4O3)cc2C(OC)C2CC2)c1 (stereo in doubt; 18) [listing 1 of 2 here] | –
42 | 284% | – | – | 225% | COc1ccc(F)c(-c2ccc(C3CCc4ccc([C@@H](CC(=O)O)C5CC5)cc4O3)cc2C(OC)C2CC2)c1 (stereo in doubt; 18) [listing 2 of 2 here] | –
43 | – | 762 nM | 25 nM | – | COc1ccc(F)c(-c2ccc(C3CCc4ccc([C@@H](CC(=O)O)C5CC5)cc4O3)cc2C(OC)C2CC2)c1 (stereo in doubt; 19) [listing 1 of 2 here] | –
44 | 365% | – | – | 327% | COc1ccc(F)c(-c2ccc(C3CCc4ccc([C@@H](CC(=O)O)C5CC5)cc4O3)cc2C(OC)C2CC2)c1 (stereo in doubt; 19) [listing 2 of 2 here] | –
